Measurements: ChEMBL document CHEMBL1687847, “Three residues in HIV-1 matrix contribute to protease inhibitor susceptibility and replication capacity” (2011)
The source made the active and inactive calls. The calls are words filed in the database; no cut-off is given here.

Legend:
[1] = system: Human immunodeficiency virus 1; experiment: Antiviral activity against HIV1 harboring mutant protease with matrix K76R mutant infected in HEK293T cells assessed as inhibition of viral replication after 48 hrs by luciferase assay; assay type: functional, organism-based; details: HEK-293T
Procedure, shortened: (§1)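 Resistance vectors were made by cotransfecting HEK293T cells with a p8.9NSX-derived gag-pol vector carrying the matrix/protease variant, a VSV-G plasmid and a firefly luciferase plasmid. At 16 h, producer cells were reseeded in graded PI concentrations, and vectors were harvested 24 h later to infect fresh HEK293T cells. Luciferase was read 48 h postinfection relative to no-drug controls. EC50 came from linear regression, expressed as fold change versus WT subtype B p8.9NSX, mean of ≥2 experiments.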

[2] = system: Human immunodeficiency virus 1; experiment: Antiviral activity against 8gpNS with amino acid 116 insertion removed HIV1 infected in HEK293T cells assessed as inhibition of viral replication after 48 hrs by luciferase assay; assay type: functional, organism-based; details: HEK-293T; procedure, shortened: as §1
[3] = system: Human immunodeficiency virus 1; experiment: Antiviral activity against HIV1 harboring wild type 8.9NSX with mutant amino acid 116 insertion infected in HEK293T cells assessed as inhibition of viral replication after 48 hrs by luciferase assay; assay type: functional, organism-based; details: HEK-293T; procedure, shortened: as §1
[4] = system: Human immunodeficiency virus 1; experiment: Antiviral activity against HIV1 harboring mutant protease with matrix Y79F mutant infected in HEK293T cells assessed as inhibition of viral replication after 48 hrs by luciferase assay; assay type: functional, organism-based; details: HEK-293T; procedure, shortened: as §1
[5] = system: Human immunodeficiency virus 1; experiment: Antiviral activity against HIV1 harboring wild type 8.9NSX with gag T81A mutant infected in HEK293T cells assessed as inhibition of viral replication after 48 hrs by luciferase assay; assay type: functional, organism-based; details: HEK-293T; procedure, shortened: as §1
[6] = system: Human immunodeficiency virus 1; experiment: Antiviral activity against HIV1 harboring mutant protease with matrix A81T mutant infected in HEK293T cells assessed as inhibition of viral replication after 48 hrs by luciferase assay; assay type: functional, organism-based; details: HEK-293T; procedure, shortened: as §1
[7] = system: Human immunodeficiency virus 1; experiment: Ratio of EC50 for HIV1 harboring HIV1 harboring wild type 8.9NSX with gag […] and T81A mutant to EC50 for wild type HIV1; assay type: functional; procedure, shortened: as §1

**Q.** With COC(=O)N[C@H](C(=O)N[C@@H](Cc1ccccc1)[C@@H](O)CN(Cc1ccc(-c2ccccn2)cc1)NC(=O)[C@@H](NC(=O)OC)C(C)(C)C)C(C)(C)C as the compound, how does the inhibition [1] read?
**A.** The inhibition was “inactive”.

**Q.** What about the inhibition [2] of the same compound?
**A.** Its inhibition is “inactive”.

**Q.** What about the inhibition [3] of the same compound?
**A.** The inhibition was “inactive”.

**Q.** What about the inhibition [4] of the same compound?
**A.** The inhibition was “inactive”.

**Q.** What about the inhibition [5] of the same compound?
**A.** The inhibition was “inactive”.

**Q.** And the inhibition [6]?
**A.** The inhibition was “inactive”.

**Q.** With CC(C)CN(C[C@@H](O)[C@H](Cc1ccccc1)NC(=O)O[C@H]1CCOC1)S(=O)(=O)c1ccc(N)cc1 [AMPRENAVIR] as the compound, how does the inhibition [1] read?
**A.** Its inhibition is “inactive”.

**Q.** And the inhibition [2]?
**A.** Its inhibition is “inactive”.

**Q.** And the inhibition [3]?
**A.** Its inhibition is “inactive”.

**Q.** And the inhibition [4]?
**A.** Its inhibition is “inactive”.

**Q.** What about the inhibition [5] of the same compound?
**A.** The inhibition was “inactive”.

**Q.** What about the inhibition [6] of the same compound?
**A.** Its inhibition is “inactive”.

**Q.** And the “Ratio EC50” value [7]?
**A.** Its value is 3.

**Q.** Which inhibition [2] does the source give for CC(C)CN(C[C@@H](O)[C@H](Cc1ccccc1)NC(=O)O[C@H]1CO[C@H]2OCC[C@H]21)S(=O)(=O)c1ccc(N)cc1 [DARUNAVIR] here?
**A.** The inhibition was “inactive”.

**Q.** What about the inhibition [3] of the same compound?
**A.** Its inhibition is “inactive”.

**Q.** What about the “Ratio EC50” value [7] of the same compound?
**A.** The value was 3.

**Q.** CC(C)(C)NC(=O)[C@@H]1CN(Cc2cccnc2)CCN1C[C@@H](O)C[C@@H](Cc1ccccc1)C(=O)N[C@H]1c2ccccc2C[C@H]1O.O [INDINAVIR] was tested. Which inhibition [1] did it give?
**A.** Its inhibition is “inactive”.

**Q.** And the inhibition [2]?
**A.** Its inhibition is “inactive”.

**Q.** And the inhibition [3]?
**A.** Its inhibition is “inactive”.

**Q.** What about the inhibition [4] of the same compound?
**A.** The inhibition was “inactive”.

**Q.** And the inhibition [6]?
**A.** The inhibition was “inactive”.

**Q.** What about the “Ratio EC50” value [7] of the same compound?
**A.** Its value is 3.

**Q.** How did the inhibition [1] turn out when Cc1cccc(C)c1OCC(=O)N[C@@H](Cc1ccccc1)[C@@H](O)C[C@H](Cc1ccccc1)NC(=O)[C@H](C(C)C)N1CCCNC1=O [LOPINAVIR] was run?
**A.** Its inhibition is “inactive”.

**Q.** And the inhibition [2]?
**A.** Its inhibition is “inactive”.

**Q.** What about the inhibition [3] of the same compound?
**A.** Its inhibition is “inactive”.

**Q.** And the inhibition [4]?
**A.** Its inhibition is “inactive”.

**Q.** And the inhibition [6]?
**A.** The inhibition was “inactive”.

**Q.** And the “Ratio EC50” value [7]?
**A.** The value was 3.

**Q.** What does the source list for Cc1c(O)cccc1C(=O)N[C@@H](CSc1ccccc1)[C@H](O)CN1C[C@H]2CCCC[C@H]2C[C@H]1C(=O)NC(C)(C)C [NELFINAVIR]?
**A.** inhibition [1]: inactive; inhibition [2]: inactive; inhibition [3]: inactive; inhibition [4]: inactive; inhibition [5]: inactive; inhibition [6]: inactive; Ratio EC50 [7]: 3

**Q.** Which results are given for CC(C)(C)NC(=O)[C@@H]1C[C@@H]2CCCC[C@@H]2CN1C[C@@H](O)[C@H](Cc1ccccc1)NC(=O)[C@H](CC(N)=O)NC(=O)c1ccc2ccccc2n1 [SAQUINAVIR]?
**A.** inhibition [2]: inactive; inhibition [3]: inactive; Ratio EC50 [7]: 3

**Q.** With CCC[C@@]1(CCc2ccccc2)CC(O)=C([C@H](CC)c2cccc(NS(=O)(=O)c3ccc(C(F)(F)F)cn3)c2)C(=O)O1 [TIPRANAVIR] as the compound, how does the inhibition [2] read?
**A.** Its inhibition is “inactive”.

**Q.** And the inhibition [3]?
**A.** The inhibition was “inactive”.

**Q.** What about the “Ratio EC50” value [7] of the same compound?
**A.** Its value is 3.
